Drawing on ChEMBL document CHEMBL1123863, “1-[[[5-(substituted phenyl)-2-oxazolyl]methylene]amino]-2,4- imidazolidinediones, a new class of skeletal muscle relaxants” (1987), this text covers HTD, Inhibition and inhibition in vivo for 21 molecules.

One assay has as its system Mus musculus. Description: Highest tolerated dose (p.o.) in mice. The class given is functional. Put shortly:
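Mice dosed orally with suspensions in 0.5% methylcellulose 4000 at 50, 200, 400 and 800 mg/kg. Muscle relaxation scored over a 2.0-h observation period on a 0 (none) to 4 (severe) scale. Acute toxicity followed for 72 h after dosing; highest tolerated oral dose given in mg/kg.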

Another assay relates to Rattus norvegicus. Briefly: Inhibition of gastrocnemius twitch tension after a cumulative dose of 36.6 mg/kg iv in rats. The class given is functional. Particulars: for inhibition in vivo at 36.6 mg/kg: Rattus norvegicus, Gastrocnemius, iv. The gist of the method: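 Pithed rat gastrocnemius preparation: adult male Charles River rats (385–400 g), ether anesthesia, tracheotomy, pithed, artificially respired, bilaterally vagotomized. Tubocurarine chloride 0.075 mg/kg iv given for neuromuscular blockade, isolating direct muscle action. Compounds in tetrahydro-2-furanmethanol or DMSO, given iv as sequential 0.83, 2.5, 8.3, 25 mg/kg doses. Percent twitch tension inhibition read after the cumulative dose.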

The term Inhibition denotes the change of the read-out against control, counted positive when it falls. As to `O=C1CN(/N=C/c2ncc(-c3ccc(Cl)c(Cl)c3)o2)C(=O)[N-]1.[Na+]`, the HTD in the assay on Mus musculus was >800 mg/kg. Further, the Inhibition in the assay with Rattus norvegicus is -71%.
The matching figures for `O=C1CN(/N=C/c2ncc(-c3ccc(Cl)cc3)o2)C(=O)[N-]1.[Na+]`: 400 mg/kg and -81%.
The molecule `O=C1CN(/N=C/c2ncc(-c3ccc(F)cc3)o2)C(=O)[N-]1.[Na+]` showed an HTD in the assay on Mus musculus of 400 mg/kg. For the same molecule, the Inhibition with Rattus norvegicus was -75%.
Regarding `O=C1CN(/N=C/c2ncc(-c3ccc(Cl)c(Cl)c3)o2)C(=O)N1`, in the assay with Mus musculus, the HTD is >800 mg/kg. The Inhibition with Rattus norvegicus is listed as -82%.
For `O=C1CN(/N=C/c2ncc(-c3ccc(F)cc3)o2)C(=O)N1` the same measures were >800 mg/kg and -70%.
Take `O=C1CN(/N=C/c2ncc(-c3cccc(C(F)(F)F)c3)o2)C(=O)[N-]1.[Na+]`: in the assay with Mus musculus, the HTD was 50 mg/kg. The Inhibition with Rattus norvegicus was -69%.
For the molecule `O=C1CN(/N=C/c2ncc(-c3ccc([N+](=O)[O-])cc3)o2)C(=O)[N-]1.[Na+]`, the HTD with Mus musculus was >800 mg/kg. Moreover, the Inhibition in the assay with Rattus norvegicus is listed as -84%.
Consider `Cc1ccc(-c2cnc(/C=N/N3CC(=O)NC3=O)o2)cc1`, for which the HTD in the assay on Mus musculus was >800 mg/kg. Besides, in the assay with Rattus norvegicus, the Inhibition is -65%.
Broadly, the inhibition in vivo is the relative decrease from the control value, in per cent. In the case of `O=C1CN(/N=C/c2ncc(-c3cccc(Cl)c3)o2)C(=O)[N-]1.[Na+]`, in the assay with Mus musculus, the HTD was 400 mg/kg. In the assay with Rattus norvegicus, the inhibition in vivo at 36.6 mg/kg is -42%.
In the case of `O=C1CN(/N=C/c2ncc(-c3ccccc3)o2)C(=O)[N-]1.[Na+]`, in the assay on Mus musculus, the HTD worked out at 200 mg/kg. The Inhibition with Rattus norvegicus is -49%.
Take `Cc1ccc(-c2cnc(/C=N/N3CC(=O)[N-]C3=O)o2)cc1.[Na+]`: the HTD with Mus musculus is >800 mg/kg. Further, the Inhibition in the assay on Rattus norvegicus is -62%.
The matching figures for `COc1ccc(-c2cnc(/C=N/N3CC(=O)NC3=O)o2)cc1`: >800 mg/kg and -47%.
Consider `O=C1CN(/N=C/c2ncc(-c3ccc(Cl)cc3)o2)C(=O)N1`, for which the HTD in the assay on Mus musculus was >800 mg/kg. Moreover, the Inhibition in the assay with Rattus norvegicus is listed as -80%.
In the case of `O=C1CN(/N=C/c2ncc(-c3ccc([N+](=O)[O-])cc3)o2)C(=O)N1`, the HTD in the assay with Mus musculus was >800 mg/kg. Also, the Inhibition in the assay on Rattus norvegicus is -86%.
On to `O=C1CN(/N=C/c2ncc(-c3ccccc3[N+](=O)[O-])o2)C(=O)N1`, for which, in the assay with Mus musculus, the HTD is >800 mg/kg. Further, in the assay on Rattus norvegicus, the inhibition in vivo at 36.6 mg/kg turned out to be 0%.
Take `O=C1CN(/N=C/c2ncc(-c3cccc(C(F)(F)F)c3)o2)C(=O)N1`: the HTD in the assay on Mus musculus amounted to 400 mg/kg. For the same molecule, the Inhibition in the assay with Rattus norvegicus was -56%.
For `COc1ccc(-c2cnc(/C=N/N3CC(=O)[N-]C3=O)o2)cc1.[Na+]` the same measures were >800 mg/kg and -58%.
The matching figures for `O=C1CN(/N=C/c2ncc(-c3ccccc3)o2)C(=O)N1`: >800 mg/kg and -41%.
In the assay on Mus musculus, `O=C1CN(/N=C/c2ncc(-c3ccc(Br)cc3)o2)C(=O)[N-]1.[Na+]` [AZUMOLENE SODIUM] showed an HTD of 400 mg/kg. Besides, the Inhibition with Rattus norvegicus is recorded as -83%.
On to `O=C1CN(/N=C/c2ncc(-c3ccc(Br)cc3)o2)C(=O)N1` [AZUMOLENE], for which the HTD in the assay with Mus musculus was >800 mg/kg. The Inhibition in the assay with Rattus norvegicus is reported as -82%.
As for `O=C1CN(/N=C/c2ccc(-c3ccc([N+](=O)[O-])cc3)o2)C(=O)[N-]1.[Na+]` [DANTROLENE SODIUM], the HTD with Mus musculus was >400 mg/kg. In the assay with Rattus norvegicus, the inhibition in vivo at 36.6 mg/kg was -80%.
